Measurements from ChEMBL document CHEMBL2331324, “Synthesis and biological evaluation of guanidino analogues of roscovitine” (Eur J Med Chem, 2013).

How the values were obtained:
[1] = target: Phosphorylase kinase (Homo sapiens) (UniProt P15735+P46020+P46019+Q93100+Q16816); assay: Inhibition of recombinant PHK (unknown origin) assessed as residual activity using [gamma-33P]ATP as substrate at 1 uM; format: protein-complex assay
Outline: (§1)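 Selectivity panel run under previously published conditions. Screened at 1 μM in duplicate. Reactions started with [γ-33P]ATP (800 cpm/pmol) at 5, 20 or 50 μM, chosen to be at or below each enzyme's ATP Km. Stopped with phosphoric acid, spotted onto P81 filters. Result expressed as residual kinase activity.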

[2] = target: Mitogen-activated protein kinase 14 (Homo sapiens) (UniProt Q16539); assay: Inhibition of recombinant p38 MAPKalpha (unknown origin) assessed as residual activity using [gamma-33P]ATP as substrate at 1 uM
Outline: (§2)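 Kinase panel screen with each compound at 1 µM, in duplicate. Reactions were started with [γ-33P]ATP (800 cpm/pmol) at 5, 20 or 50 µM, chosen per enzyme to be at or below its ATP Km. Reactions were stopped with phosphoric acid and spotted onto P81 filters. Results are given as residual kinase activity.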

[3] = target: NUAK family SNF1-like kinase 1 (Homo sapiens) (UniProt O60285); assay: Inhibition of recombinant NUAK1 (unknown origin) assessed as residual activity using [gamma-33P]ATP as substrate at 1 uM; outline: as §1
[4] = target: Serine/threonine-protein kinase 3 (Homo sapiens) (UniProt Q13188); assay: Inhibition of recombinant MST2 (unknown origin) assessed as residual activity using [gamma-33P]ATP as substrate at 1 uM; outline: as §1
Chain of Serine/threonine-protein kinase 3 (Homo sapiens) (Q13188 whole entry): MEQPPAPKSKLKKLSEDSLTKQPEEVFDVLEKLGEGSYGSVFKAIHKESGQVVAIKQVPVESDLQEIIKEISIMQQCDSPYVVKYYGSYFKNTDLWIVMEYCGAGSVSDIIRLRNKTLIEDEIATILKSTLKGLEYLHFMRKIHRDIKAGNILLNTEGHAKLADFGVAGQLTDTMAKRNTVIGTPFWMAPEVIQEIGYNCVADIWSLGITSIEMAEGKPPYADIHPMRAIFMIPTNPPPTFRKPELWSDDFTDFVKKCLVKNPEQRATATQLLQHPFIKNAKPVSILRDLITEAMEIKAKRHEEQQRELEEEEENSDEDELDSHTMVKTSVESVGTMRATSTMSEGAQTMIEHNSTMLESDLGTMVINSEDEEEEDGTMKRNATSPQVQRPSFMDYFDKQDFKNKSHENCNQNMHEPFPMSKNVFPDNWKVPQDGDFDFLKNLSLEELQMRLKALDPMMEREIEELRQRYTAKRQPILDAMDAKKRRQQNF

[5] = target: Dual specificity mitogen-activated protein kinase kinase 1 (Homo sapiens) (UniProt Q02750); assay: Inhibition of recombinant MKK1 (unknown origin) assessed as residual activity using [gamma-33P]ATP as substrate at 1 uM; outline: as §1
Chain of Dual specificity mitogen-activated protein kinase kinase 1 (Homo sapiens) (Q02750 whole entry): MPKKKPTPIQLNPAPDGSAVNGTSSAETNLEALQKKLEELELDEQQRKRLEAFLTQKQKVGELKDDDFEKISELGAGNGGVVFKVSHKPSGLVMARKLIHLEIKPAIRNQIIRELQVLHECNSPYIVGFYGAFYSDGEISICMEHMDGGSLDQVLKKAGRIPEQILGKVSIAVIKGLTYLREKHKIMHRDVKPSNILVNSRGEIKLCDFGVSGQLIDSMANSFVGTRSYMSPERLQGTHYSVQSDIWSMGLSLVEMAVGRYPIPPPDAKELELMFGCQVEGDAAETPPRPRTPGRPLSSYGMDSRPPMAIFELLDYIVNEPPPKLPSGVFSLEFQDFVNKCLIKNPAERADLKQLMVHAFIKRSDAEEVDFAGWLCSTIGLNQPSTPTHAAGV

[6] = target: MAP kinase-activated protein kinase 2 (Homo sapiens) (UniProt P49137); assay: Inhibition of recombinant MAPKAPK2 (unknown origin) assessed as residual activity using [gamma-33P]ATP as substrate at 1 uM; outline: as §1
Chain of MAP kinase-activated protein kinase 2 (Homo sapiens) (P49137 whole entry, looked up): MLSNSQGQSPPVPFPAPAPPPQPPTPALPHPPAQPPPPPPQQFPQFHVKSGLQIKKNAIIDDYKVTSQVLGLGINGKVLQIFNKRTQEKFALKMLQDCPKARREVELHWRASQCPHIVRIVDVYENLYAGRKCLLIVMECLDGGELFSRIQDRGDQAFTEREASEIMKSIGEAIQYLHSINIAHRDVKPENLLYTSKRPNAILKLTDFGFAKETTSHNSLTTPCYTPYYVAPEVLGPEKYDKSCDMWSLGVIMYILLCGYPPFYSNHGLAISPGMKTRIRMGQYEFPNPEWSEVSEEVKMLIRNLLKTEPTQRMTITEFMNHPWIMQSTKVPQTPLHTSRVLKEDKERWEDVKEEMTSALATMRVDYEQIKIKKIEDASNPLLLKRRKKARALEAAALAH

[7] = target: Serine/threonine-protein kinase STK11 (Homo sapiens) (UniProt Q15831); assay: Inhibition of recombinant LKB1 (unknown origin) assessed as residual activity using [gamma-33P]ATP as substrate at 1 uM; outline: as §1
[8] = target: Tyrosine-protein kinase Lck (Homo sapiens) (UniProt P06239); assay: Inhibition of recombinant LCK (unknown origin) assessed as residual activity using [gamma-33P]ATP as substrate at 1 uM; outline: as §1
Chain of Tyrosine-protein kinase Lck (Homo sapiens) (P06239 2-509 limits assumed): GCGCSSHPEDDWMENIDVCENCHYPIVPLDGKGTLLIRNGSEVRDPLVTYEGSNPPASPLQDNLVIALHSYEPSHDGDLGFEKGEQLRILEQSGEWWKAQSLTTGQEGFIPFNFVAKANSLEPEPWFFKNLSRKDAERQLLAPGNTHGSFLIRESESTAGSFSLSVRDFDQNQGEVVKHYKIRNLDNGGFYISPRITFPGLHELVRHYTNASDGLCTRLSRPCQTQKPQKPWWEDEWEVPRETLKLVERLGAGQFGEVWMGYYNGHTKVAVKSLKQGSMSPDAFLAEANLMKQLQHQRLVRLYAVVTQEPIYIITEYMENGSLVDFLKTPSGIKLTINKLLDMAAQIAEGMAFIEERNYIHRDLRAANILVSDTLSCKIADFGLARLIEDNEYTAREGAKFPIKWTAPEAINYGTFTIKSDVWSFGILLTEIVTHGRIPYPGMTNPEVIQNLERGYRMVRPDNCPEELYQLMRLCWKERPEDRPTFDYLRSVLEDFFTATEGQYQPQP

[9] = target: Interleukin-1 receptor-associated kinase 1 (Homo sapiens) (UniProt P51617); assay: Inhibition of recombinant IRAK1 (unknown origin) assessed as residual activity using [gamma-33P]ATP as substrate at 1 uM
Outline: (§3)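 Recombinant kinase panel screened at 1 µM in duplicate. Reactions started with [γ-33P]ATP (800 cpm/pmol) at 5, 20 or 50 µM, chosen to sit at or below each enzyme's ATP Km. Stopped with phosphoric acid and spotted onto P81 filters. Result given as residual kinase activity.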

[10] = target: Insulin-like growth factor 1 receptor (Homo sapiens) (UniProt P08069); assay: Inhibition of recombinant IGF-1R (unknown origin) assessed as residual activity using [gamma-33P]ATP as substrate at 1 uM; outline: as §3
[11] = target: Homeodomain-interacting protein kinase 1 (Homo sapiens) (UniProt Q86Z02); assay: Inhibition of recombinant HIPK1 (unknown origin) assessed as residual activity using [gamma-33P]ATP as substrate at 1 uM; outline: as §3
Chain of Homeodomain-interacting protein kinase 1 (Homo sapiens) (Q86Z02 whole entry, looked up): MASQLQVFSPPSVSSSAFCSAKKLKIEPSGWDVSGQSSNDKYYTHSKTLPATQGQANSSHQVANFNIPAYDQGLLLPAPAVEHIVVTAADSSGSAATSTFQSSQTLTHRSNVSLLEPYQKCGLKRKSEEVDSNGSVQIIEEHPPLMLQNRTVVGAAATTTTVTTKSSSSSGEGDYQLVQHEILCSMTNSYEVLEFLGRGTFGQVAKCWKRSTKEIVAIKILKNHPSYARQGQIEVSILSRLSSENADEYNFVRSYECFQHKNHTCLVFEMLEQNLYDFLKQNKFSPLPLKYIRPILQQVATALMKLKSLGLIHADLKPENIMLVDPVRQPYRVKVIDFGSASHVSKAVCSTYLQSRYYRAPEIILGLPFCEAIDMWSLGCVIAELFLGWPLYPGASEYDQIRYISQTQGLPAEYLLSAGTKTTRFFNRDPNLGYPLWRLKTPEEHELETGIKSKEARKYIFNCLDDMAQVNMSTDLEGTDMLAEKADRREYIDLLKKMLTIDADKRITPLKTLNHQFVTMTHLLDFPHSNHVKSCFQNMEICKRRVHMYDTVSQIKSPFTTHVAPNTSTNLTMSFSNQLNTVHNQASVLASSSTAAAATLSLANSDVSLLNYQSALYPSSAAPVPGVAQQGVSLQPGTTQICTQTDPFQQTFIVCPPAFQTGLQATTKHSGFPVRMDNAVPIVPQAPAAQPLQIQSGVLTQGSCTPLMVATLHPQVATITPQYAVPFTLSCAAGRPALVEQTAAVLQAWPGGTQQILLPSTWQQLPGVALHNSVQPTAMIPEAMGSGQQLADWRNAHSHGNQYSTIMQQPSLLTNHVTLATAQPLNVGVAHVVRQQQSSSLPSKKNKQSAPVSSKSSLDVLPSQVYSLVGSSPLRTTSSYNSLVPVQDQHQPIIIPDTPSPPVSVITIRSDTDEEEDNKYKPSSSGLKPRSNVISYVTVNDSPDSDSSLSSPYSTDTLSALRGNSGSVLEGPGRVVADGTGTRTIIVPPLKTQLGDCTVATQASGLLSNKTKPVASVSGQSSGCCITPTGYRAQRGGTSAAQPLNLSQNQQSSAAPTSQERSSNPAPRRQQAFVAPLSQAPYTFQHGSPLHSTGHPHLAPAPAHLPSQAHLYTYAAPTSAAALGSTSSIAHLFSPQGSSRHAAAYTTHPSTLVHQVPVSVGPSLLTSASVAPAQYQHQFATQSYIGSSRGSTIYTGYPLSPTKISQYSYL

[12] = target: Homeodomain-interacting protein kinase 2 (Homo sapiens) (UniProt Q9H2X6); assay: Inhibition of recombinant HIPK2 (unknown origin) assessed as residual activity using [gamma-33P]ATP as substrate at 1 uM; outline: as §3
[13] = target: Mitogen-activated protein kinase kinase kinase kinase 2 (Homo sapiens) (UniProt Q12851); assay: Inhibition of recombinant GCK (unknown origin) assessed as residual activity using [gamma-33P]ATP as substrate at 1 uM; outline: as §3
Chain of Mitogen-activated protein kinase kinase kinase kinase 2 (Homo sapiens) (Q12851 whole entry): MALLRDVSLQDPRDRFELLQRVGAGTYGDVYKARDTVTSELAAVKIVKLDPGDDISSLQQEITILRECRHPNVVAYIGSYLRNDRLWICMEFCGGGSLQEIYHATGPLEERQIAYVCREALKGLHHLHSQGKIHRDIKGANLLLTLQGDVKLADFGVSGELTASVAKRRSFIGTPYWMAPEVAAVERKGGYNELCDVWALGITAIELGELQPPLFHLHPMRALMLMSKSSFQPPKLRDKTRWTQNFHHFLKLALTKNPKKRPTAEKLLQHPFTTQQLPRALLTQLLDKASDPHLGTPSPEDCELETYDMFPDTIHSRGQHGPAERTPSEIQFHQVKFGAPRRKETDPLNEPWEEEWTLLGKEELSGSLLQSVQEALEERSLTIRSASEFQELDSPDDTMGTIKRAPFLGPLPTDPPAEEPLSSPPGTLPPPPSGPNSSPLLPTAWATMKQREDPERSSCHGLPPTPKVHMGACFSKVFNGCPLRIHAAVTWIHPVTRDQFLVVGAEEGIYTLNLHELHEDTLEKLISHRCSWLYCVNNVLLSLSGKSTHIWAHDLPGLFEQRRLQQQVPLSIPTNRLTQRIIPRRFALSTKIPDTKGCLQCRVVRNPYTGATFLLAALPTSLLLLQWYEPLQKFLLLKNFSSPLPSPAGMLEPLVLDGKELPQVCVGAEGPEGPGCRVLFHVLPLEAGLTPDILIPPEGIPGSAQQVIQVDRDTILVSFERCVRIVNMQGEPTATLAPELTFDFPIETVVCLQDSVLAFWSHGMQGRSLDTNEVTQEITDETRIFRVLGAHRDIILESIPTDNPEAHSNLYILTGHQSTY

[14] = target: Aurora kinase A/B (Homo sapiens) (UniProt Q96GD4+O14965); assay: Activity at Aurora kinase A/B in human MCF7 cells assessed as histone H3 phosphorylation at Ser10 at 100 uM after 24 hrs by flow cytometry relative to untreated control; format: cell-based
Outline: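 Flow cytometry on MCF7 cells exposed 24 h to 100 µM. About one million cells fixed in 90% methanol, rehydrated, and labelled with primary antibody to pH3 Ser10, then an Alexa Fluor 488 secondary. Alexa read at 488/525 nm (ex/em). The value is the fraction of pH3-positive cells in treated cultures divided by that in untreated control.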

[15] = target: Serine/threonine-protein kinase TBK1 (Homo sapiens) (UniProt Q9UHD2); assay: Inhibition of recombinant TBK1 (unknown origin) assessed as residual activity using [gamma-33P]ATP as substrate at 1 uM; outline: as §2
[16] = target: Serine/threonine-protein kinase 33 (Homo sapiens) (UniProt Q9BYT3); assay: Inhibition of recombinant STK33 (unknown origin) assessed as residual activity using [gamma-33P]ATP as substrate at 1 uM; outline: as §2
Chain of Serine/threonine-protein kinase 33 (Homo sapiens) (Q9BYT3 whole entry, looked up): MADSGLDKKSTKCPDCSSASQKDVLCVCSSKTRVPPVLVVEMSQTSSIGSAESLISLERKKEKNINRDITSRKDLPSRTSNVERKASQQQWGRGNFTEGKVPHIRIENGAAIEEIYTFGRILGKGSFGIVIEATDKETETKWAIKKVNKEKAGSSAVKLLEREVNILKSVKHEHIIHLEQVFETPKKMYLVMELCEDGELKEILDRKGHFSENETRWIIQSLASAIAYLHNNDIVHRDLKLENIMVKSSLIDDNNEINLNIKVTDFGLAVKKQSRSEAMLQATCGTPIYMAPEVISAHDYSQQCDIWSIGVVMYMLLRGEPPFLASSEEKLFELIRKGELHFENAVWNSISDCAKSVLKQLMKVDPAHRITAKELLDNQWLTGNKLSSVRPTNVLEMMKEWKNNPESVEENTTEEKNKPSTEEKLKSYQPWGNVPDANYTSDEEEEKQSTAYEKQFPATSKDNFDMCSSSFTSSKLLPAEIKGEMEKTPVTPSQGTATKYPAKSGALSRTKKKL

[17] = target: Rho-associated protein kinase 2 (Homo sapiens) (UniProt O75116); assay: Inhibition of recombinant ROCK2 (unknown origin) assessed as residual activity using [gamma-33P]ATP as substrate at 1 uM; outline: as §1
[18] = target: Serine/threonine-protein kinase PLK1 (Homo sapiens) (UniProt P53350); assay: Inhibition of recombinant PLK1 (unknown origin) assessed as residual activity using [gamma-33P]ATP as substrate at 1 uM; outline: as §1
[19] = target: Eukaryotic elongation factor 2 kinase (Homo sapiens) (UniProt O00418); assay: Inhibition of recombinant EF2K (unknown origin) assessed as residual activity using [gamma-33P]ATP as substrate at 1 uM; outline: as §3
[20] = target: Casein kinase II (Homo sapiens) (UniProt P67870+P68400+P19784); assay: Inhibition of recombinant CK2 (unknown origin) assessed as residual activity using [gamma-33P]ATP as substrate at 1 uM; format: protein-complex assay; outline: as §3
Homo sapiens = organism: Homo sapiens; assay: Inhibition of recombinant CK1 (unknown origin) assessed as residual activity using [gamma-33P]ATP as substrate at 1 uM; outline: as §3
[21] = target: Calcium/calmodulin-dependent protein kinase kinase 2 (Homo sapiens) (UniProt Q96RR4); assay: Inhibition of recombinant CAMKKbeta (unknown origin) assessed as residual activity using [gamma-33P]ATP as substrate at 1 uM; outline: as §3
Chain of Calcium/calmodulin-dependent protein kinase kinase 2 (Homo sapiens) (Q96RR4 2-588 limits assumed): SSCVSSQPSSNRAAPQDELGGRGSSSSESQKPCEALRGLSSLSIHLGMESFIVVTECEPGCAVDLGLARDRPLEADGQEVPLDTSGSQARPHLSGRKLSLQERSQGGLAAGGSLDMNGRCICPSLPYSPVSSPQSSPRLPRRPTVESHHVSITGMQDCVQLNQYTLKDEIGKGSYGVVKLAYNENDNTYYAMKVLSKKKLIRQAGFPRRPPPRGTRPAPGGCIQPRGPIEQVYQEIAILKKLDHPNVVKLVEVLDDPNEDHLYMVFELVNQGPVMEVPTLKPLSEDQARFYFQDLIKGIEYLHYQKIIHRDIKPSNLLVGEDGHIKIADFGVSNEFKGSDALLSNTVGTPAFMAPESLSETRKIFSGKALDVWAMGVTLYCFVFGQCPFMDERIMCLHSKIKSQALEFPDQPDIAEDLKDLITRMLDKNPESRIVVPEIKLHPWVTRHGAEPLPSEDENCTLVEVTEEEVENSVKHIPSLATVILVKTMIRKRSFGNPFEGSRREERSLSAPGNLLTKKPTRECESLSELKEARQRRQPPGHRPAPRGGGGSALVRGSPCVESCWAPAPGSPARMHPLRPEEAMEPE

[22] = target: Serine/threonine-protein kinase BRSK1 (Homo sapiens) (UniProt Q8TDC3); assay: Inhibition of recombinant BRSK1 (unknown origin) assessed as residual activity using [gamma-33P]ATP as substrate at 1 uM; outline: as §3
[23] = target: Protein-tyrosine kinase 6 (Homo sapiens) (UniProt Q13882); assay: Inhibition of recombinant BRK (unknown origin) assessed as residual activity using [gamma-33P]ATP as substrate at 1 uM; outline: as §3

Activity [1] [%]	Activity [2] [%]	Activity [3] [%]	Activity [4] [%]	Activity [5] [%]	Activity [6] [%]	Activity [7] [%]	Activity [8] [%]	Activity [9] [%]	Activity [10] [%]	Activity [11] [%]	Activity [12] [%]	Activity [13] [%]	Ratio [14]	Activity [15] [%]	Activity [16] [%]	Activity [17] [%]	Activity [18] [%]	Activity [19] [%]	Activity [20] [%]	SMILES	also measured
14	87	8	35	41	41	13	13	26	10	15	8	15	0.08	92	11	61	108	94	43	CC[C@H](CO)Nc1nc(NC(=N)N)c2ncn(C(C)C)c2n1	Activity (Homo sapiens): 15%; Activity [21]: 17%; Activity [22]: 44%; Activity [23]: 50%
12	82	7	43	28	48	16	12	17	5	11	6	10	0.09	90	9	65	108	94	33	CC[C@@H](CO)Nc1nc(NC(=N)N)c2ncn(C(C)C)c2n1	Activity (Homo sapiens): 21%; Activity [21]: 13%; Activity [22]: 45%; Activity [23]: 44%
